We go through 29 compounds from ChEMBL document CHEMBL1138479, “Synthesis and antiplasmodial activity of aminoalkylamino-substituted neocryptolepine derivatives” (J Med Chem, 2009).

Data set [1] can be described thus: Selectivity index, ratio of IC50 for human MRC5 SV2 cells to IC50 for chloroquine-sensitive Plasmodium falciparum Ghana. The class given is toxicity, cell-based. The note with it: read-out: Ratio IC50.
The nature of data set [2]: Cytotoxicity against human MRC5 SV2 cells after 72 hrs by resazurin-based fluorometric assay. Format: cell-based. The note with it: MRC5, 72 h. The essentials: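 MRC-5 SV2 fibroblasts were kept in MEM with 20 mM L-glutamine and 5% FCS at 37 °C, 5% CO2. Cells were seeded at 10⁴/well onto prediluted compounds and incubated 72 h. Viability was read fluorimetrically after resazurin addition.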
A general note: Alamar Blue is a resazurin reagent that responds to reducing activity.

In data set [3] the target is T1, Histidine-rich protein PFHRP-II (Plasmodium falciparum, UniProt P05227).
T1 sequence (P05227 whole entry): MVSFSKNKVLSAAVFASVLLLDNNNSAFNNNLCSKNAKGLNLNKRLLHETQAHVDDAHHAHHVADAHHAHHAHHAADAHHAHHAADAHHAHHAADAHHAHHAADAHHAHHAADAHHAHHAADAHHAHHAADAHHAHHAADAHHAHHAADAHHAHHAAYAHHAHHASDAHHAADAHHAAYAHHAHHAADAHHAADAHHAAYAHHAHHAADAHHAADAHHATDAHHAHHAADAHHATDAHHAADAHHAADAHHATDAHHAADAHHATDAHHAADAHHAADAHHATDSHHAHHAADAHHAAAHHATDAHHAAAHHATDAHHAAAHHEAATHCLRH
Nature of the data set: Inhibition of beta-hematin formation after 18 hrs by microtiter plate assay. The class given is functional.

In a further data set the target is Nucleic Acid. In words: Binding affinity to DNA assessed as intercalation after 24 hrs by DNA-methyl green assay. Format: nucleic-acid assay. An outline of the steps: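 DNA-methyl green reagent (20 mg in 100 mL 0.05 M Tris HCl pH 7.5 with 7.5 mM MgSO4, stirred 24 h at 37 °C) was added to dried compound. A620 was read at 0 and after 24 h at 25 °C. […] Cryptolepine was the positive control.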

The target of data set [4] is T1, Histidine-rich protein PFHRP-II. Nature of the data set: Inhibition of beta-hematin formation at 5 milliequivalent after 18 hrs by microtiter plate assay. Format: functional.
The test system of a further data set is Plasmodium falciparum. In words: Antiplasmodial activity against chloroquine-sensitive Plasmodium falciparum Ghana in human erythrocytes after 72 hrs by Malstat assay. Format: functional, organism-based. An outline of the steps:
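P. falciparum Ghana strain grown in human erythrocytes in RPMI-1640 at 37 °C under 3% O2, 4% CO2, 93% N2. Exposure to compounds lasted 72 h. Multiplication was read by Malstat with absorbance at 655 nm, and % growth inhibition was taken against negative blanks.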

The structures appear in SMILES notation.

Consider `Cn1c2nc3ccccc3c-2cc2ccccc21` [NEOCRYPTOLEPINE], for which the selectivity ratio in data set [1] turned out to be 0.4. For the same compound, the IC50 in data set [2] was 11 µM; in data set [3] it was 5.97 milliequivalent.
As to `CN1CCN(c2c3c4ccccc4nc-3n(C)c3ccc(Cl)cc23)CC1`, the IC50 was 358 µM on Nucleic Acid, “Not Active” in data set [4], 2.1 µM in the data set with Plasmodium falciparum and 1 µM in data set [2]. The selectivity ratio in data set [1] was 0.5.
Regarding `Cn1c2nc3ccccc3c-2cc2cc(Cl)ccc21`, the IC50 at Nucleic Acid was over 1000 µM; with Plasmodium falciparum, 52 µM; in data set [2], over 64 µM; in data set [3], 1.31 milliequivalent. The selectivity ratio in data set [1] was over 1.
For the compound `Clc1cccc2nc3[nH]c4ccccc4c3c(Cl)c12`, the IC50 on Nucleic Acid is over 1000 µM; in data set [4], “Not Active”; in the data set on Plasmodium falciparum, over 64 µM; in data set [2], over 64 µM.
For `CCN(CC)CCCC(C)Nc1c2c3ccccc3nc-2n(C)c2ccccc12` (centres undefined), the IC50 is 312 µM at Nucleic Acid, 0.62 µM in the data set with Plasmodium falciparum, 20 µM in data set [2] and 4.11 milliequivalent in data set [3]. Moreover, the selectivity ratio in data set [1] stood at 32.
As for `Cn1c2nc3ccccc3c-2c(Cl)c2ccc(Cl)cc21`, the selectivity ratio in data set [1] is under 0.4. The IC50 with Plasmodium falciparum is over 64 µM; in data set [2] it was 27 µM; in data set [3], 1.14 milliequivalent.
In the case of `CCN(CC)CCCC(C)Nc1c2c(Cl)cccc2nc2[nH]c3ccccc3c12` (centres undefined), the IC50 on Nucleic Acid was over 1000 µM; with Plasmodium falciparum, 1.2 µM; in data set [2], 20 µM; in data set [3] it was 3.05 milliequivalent. Moreover, in data set [1], the selectivity ratio is 17.
Regarding `Cn1c2nc3ccccc3c-2c(NCCN2CCOCC2)c2cc(Cl)ccc21`, the IC50 at Nucleic Acid is 118 µM; in data set [4] it was “Not Active”; with Plasmodium falciparum, 0.69 µM; in data set [2], 0.37 µM. For the same compound, the selectivity ratio in data set [1] was determined as 0.5.
As for `Cn1c2nc3ccccc3c-2cc2ccc(Cl)cc21`, the selectivity ratio in data set [1] is 0.5. The IC50 stood at 41.1 µM in the data set on Plasmodium falciparum and 21 µM in data set [2].
The corresponding values for `CCN(CC)CCCC(C)Nc1ccc2cc3c4ccccc4nc-3n(C)c2c1` (centres undefined) are 1070, 0.015 µM and 16 µM.
`Cn1c2nc3ccccc3c-2c(Cl)c2cc(Cl)ccc21`: the IC50 at Nucleic Acid was over 1000 µM; in data set [4], “Not Active”; with Plasmodium falciparum, over 64 µM; in data set [2], over 64 µM.
Take `CCN(CC)CCCC(C)Nc1ccc2c3cc4ccccc4n(C)c-3nc2c1` (centres undefined): the IC50 at Nucleic Acid turned out to be 219 µM; with Plasmodium falciparum, 0.01 µM; in data set [2], 18 µM; in data set [3] it was 4.4 milliequivalent. For the same compound, the selectivity ratio in data set [1] amounted to 1800.
With `CCN1CCCC1CNc1c2c3ccccc3nc-2n(C)c2ccc(Cl)cc12` (centres undefined), the IC50 was 645 µM on Nucleic Acid, “Not Active” in data set [4], under 0.25 µM with Plasmodium falciparum and 0.4 µM in data set [2]. The selectivity ratio in data set [1] was over 2.
On to `CN(C)CCNc1c2c3ccccc3nc-2n(C)c2ccc(Cl)cc12`, for which the IC50 is 164 µM at Nucleic Acid, “Not Active” in data set [4], under 0.25 µM in the data set with Plasmodium falciparum and under 0.25 µM in data set [2].
Take `Clc1ccc2nc3[nH]c4ccccc4c3c(NCCN3CCCC3)c2c1`: the IC50 on Nucleic Acid is over 1000 µM; in the data set on Plasmodium falciparum, 3 µM; in data set [2], over 64 µM; in data set [3], 5.4 milliequivalent. Also, the selectivity ratio in data set [1] was over 21.
With `Cn1c2nc3ccccc3c-2c(NCCN2CCCC2)c2cc(Cl)ccc21`, the IC50 on Nucleic Acid was 186 µM; in data set [4], “Not Active”; in the data set with Plasmodium falciparum it was under 0.25 µM; in data set [2], under 0.25 µM.
Take `CN1CCN(c2c3cc(Cl)ccc3nc3[nH]c4ccccc4c23)CC1`: the IC50 at Nucleic Acid is over 1000 µM; in the data set on Plasmodium falciparum, 2.46 µM; in data set [2], 3 µM; in data set [3] it was 2.09 milliequivalent. In data set [1], the selectivity ratio is 1.
For the compound `CCN(CC)CCCC(C)Nc1ccc2c(c1)cc1c3ccccc3nc-1n2C` (centres undefined), the IC50 amounted to 128 µM at Nucleic Acid, 0.03 µM in the data set on Plasmodium falciparum, 7.2 µM in data set [2] and 1.45 milliequivalent in data set [3]. Besides, the selectivity ratio in data set [1] came to 240.
The corresponding values for `CN(C)CCNc1c2cc(Cl)ccc2nc2[nH]c3ccccc3c12` are over 1000 µM, 0.4 µM, over 64 µM, 3.68 milliequivalent and over 160.
The corresponding values for `Clc1ccc2nc3[nH]c4ccccc4c3c(N3CCC(N4CCCCC4)CC3)c2c1` are over 1000 µM, under 0.25 µM, 2 µM, 2.2 milliequivalent and over 8.
Turning to `CCN(CC)CCCC(C)Nc1c2ccc(Cl)cc2nc2[nH]c3ccccc3c12` (centres undefined), the IC50 is over 1000 µM at Nucleic Acid, 0.14 µM in the data set on Plasmodium falciparum, 15 µM in data set [2] and 4.43 milliequivalent in data set [3]. Further, in data set [1], the selectivity ratio was 107.
Consider `Cn1c2nc3ccc(Cl)cc3c-2cc2ccccc21`, for which the IC50 at Nucleic Acid is over 1000 µM; in the data set on Plasmodium falciparum it was 29 µM; in data set [2] it was over 64 µM; in data set [3], 1.23 milliequivalent. Besides, the selectivity ratio in data set [1] was over 2.
Consider `Cn1c2nc3ccccc3c-2c(Cl)c2ccccc21` [11-CHLORONEOCRYPTOLEPINE], for which the selectivity ratio in data set [1] was under 0.08. The IC50 in the data set with Plasmodium falciparum is over 64 µM; in data set [2], 5 µM.
Regarding `OCCN1CCN(c2c3cc(Cl)ccc3nc3[nH]c4ccccc4c23)CC1`, the IC50 was over 1000 µM on Nucleic Acid, 2.34 µM in the data set on Plasmodium falciparum, 2 µM in data set [2] and 2 milliequivalent in data set [3]. For the same compound, the selectivity ratio in data set [1] amounted to 0.9.
The corresponding values for `CCN1CCCC1CNc1c2cc(Cl)ccc2nc2[nH]c3ccccc3c12` (centres undefined) are over 1000 µM, 0.38 µM, 15 µM, 1.53 milliequivalent and 39.
The corresponding values for `CCN(CC)CCCC(C)Nc1c2c3ccccc3nc-2n(C)c2cc(Cl)ccc12` (centres undefined) are 248 µM, 0.13 µM, 14 µM, 5.25 milliequivalent and 108.
For the compound `Clc1ccc2c(Cl)c3c(nc2c1)[nH]c1ccccc13`, the IC50 on Nucleic Acid was over 1000 µM; in data set [4], “Not Active”; with Plasmodium falciparum it was over 64 µM; in data set [2], over 64 µM.
As for `Cn1c2nc3cc(Cl)ccc3c-2cc2ccccc21`, the IC50 was over 1000 µM at Nucleic Acid, over 64 µM with Plasmodium falciparum, over 64 µM in data set [2] and 1.55 milliequivalent in data set [3].
On to `Clc1ccc2nc3[nH]c4ccccc4c3c(Cl)c2c1`, for which the IC50 was over 1000 µM on Nucleic Acid, “Not Active” in data set [4], over 64 µM in the data set with Plasmodium falciparum and over 64 µM in data set [2].
